In this test the target is Sigma non-opioid intracellular receptor 1 (Homo sapiens, UniProt Q99720). In words: Displacement of [3H]-(+)-pentazocine from sigma1 receptor (unknown origin) expressed in HEK293 cell membranes after 120 mins by microbeta scintillation counting method. The method in brief: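 Radioligand binding run by an external screening program; sigma-1 tracer [3H]-pentazocine, sigma-2 tracer [3H]-DTG. Each compound first tested at a single 10 μM concentration. Those giving >50% inhibition were then titrated over a dose range to derive pKi.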
On the technique in general: In a radioligand displacement assay an active substance lowers the binding of a labelled ligand.

This note sets out measurements from BindingDB's records for doi:10.1016/j.bmc.2019.03.030 (Northwestern University, 2019).

The Ki is a dissociation constant, usually derived from enzyme kinetics or from competition with a known ligand. A high value points to weaker binding.

Chain of Sigma non-opioid intracellular receptor 1 (Q99720 whole entry): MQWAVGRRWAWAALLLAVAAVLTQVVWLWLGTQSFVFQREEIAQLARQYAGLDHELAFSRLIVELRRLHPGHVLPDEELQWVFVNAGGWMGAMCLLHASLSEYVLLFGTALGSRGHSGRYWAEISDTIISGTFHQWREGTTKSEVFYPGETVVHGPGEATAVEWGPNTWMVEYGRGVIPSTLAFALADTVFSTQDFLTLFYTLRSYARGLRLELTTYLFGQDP

With `O=C(c1c2c(nn1-c1ccc(F)cc1)CCC(NCc1ccc(F)cc1)C2)N1CCCCC1` (stereo unspecified), the inhibition constant Ki was found to be 0.016 µM. In other words, the double-digit nanomolar range.
